{
  "source": "ChEMBL document CHEMBL1671683",
  "about": "“Activity of linezolid in an in vitro pharmacokinetic-pharmacodynamic model using different dosages and Staphylococcus aureus and Enterococcus faecalis strains with and without a hypermutator phenotype” (Antimicrob Agents Chemother, 2010)",
  "key": {"[1]": {"tested_on": "Staphylococcus aureus", "experiment": "Bactericidal activity against 48 hrs peripheral compartment culture samples of Staphylococcus aureus RN4220 MutS2 in two-compartment pharmacokinetic/pharmacodynamic model assessed as effect on bacterial count at 600 mg, bid administered as 0.5 hr infusion", "type": "functional", "how_it_was_run": "(§1)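 An 18-h culture concentrated 50-fold was injected into the peripheral compartment 3 h pre-sampling (~10^8 CFU/ml E. faecalis, 10^9 S. aureus). Counts came from dilution plating (detection limit 2–3 log10 CFU/ml), expressed as Δlog CFU/ml from treatment start. Run in duplicate.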"}, "[2]": {"tested_on": "Enterococcus faecalis", "experiment": "Bactericidal activity against 2 hrs peripheral compartment culture samples of Enterococcus faecalis ATCC 29212 in two-compartment pharmacokinetic/pharmacodynamic model assessed as effect on bacterial count at 200 mg, bid administered as 0.5 hr infusion", "type": "functional", "how_it_was_run": "as §1"}, "[3]": {"tested_on": "Enterococcus faecalis", "experiment": "Bactericidal activity against 1 hr peripheral compartment culture samples of Enterococcus faecalis ATCC 29212 in two-compartment pharmacokinetic/pharmacodynamic model assessed as effect on bacterial count at 600 mg, bid administered as 0.5 hr infusion", "type": "functional", "how_it_was_run": "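Two-compartment hollow-fibre model in cation-adjusted, protein-free MH broth, 37°C. Linezolid given as simulated 0.5-h infusion twice daily. Inoculum grown 18 h, concentrated 50-fold and placed in the peripheral compartment 3 h before t0. Peripheral samples at set times counted by dilution plating. First 10-fold dilution not plated, limiting detection to 2–3 log10 CFU/ml. Δlog CFU/ml taken from t0 count. Duplicates.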"}, "[4]": {"tested_on": "Enterococcus faecalis", "experiment": "Bactericidal activity against 2 hrs peripheral compartment culture samples of Enterococcus faecalis ATCC 29212 in two-compartment pharmacokinetic/pharmacodynamic model assessed as effect on bacterial count at 600 mg, bid administered as 0.5 hr infusion", "type": "functional", "how_it_was_run": "as §1"}, "[5]": {"tested_on": "Enterococcus faecalis", "experiment": "Bactericidal activity against 24 hrs peripheral compartment culture samples of Enterococcus faecalis Ef1497 in two-compartment pharmacokinetic/pharmacodynamic model assessed as effect on bacterial count at 800 mg, bid administered as 0.5 hr infusion", "type": "functional", "how_it_was_run": "as §1"}, "[6]": {"tested_on": "Enterococcus faecalis", "experiment": "Bactericidal activity against 2 hrs peripheral compartment culture samples of Enterococcus faecalis Ef1497 MutM3 in two-compartment pharmacokinetic/pharmacodynamic model assessed as effect on bacterial count at 600 mg, bid administered as 0.5 hr infusion", "type": "functional", "how_it_was_run": "as §1"}, "[7]": {"experiment": "Residual concentration at the end of the administration interval in two-compartment pharmacokinetic/pharmacodynamic model at 800 mg, bid administered as 0.5 hrs infusion", "type": "ADME", "settings": "iv, read-out: Drug uptake"}, "[8]": {"experiment": "Cmax in healthy human at 600 mg, iv, bid administered as 0.5 hr infusion", "type": "ADME, organism-based", "design": "dose 600 mg, route intravenous", "settings": "in vivo"}, "[9]": {"tested_on": "Staphylococcus aureus", "experiment": "Bactericidal activity against 12 hrs peripheral compartment culture samples of Staphylococcus aureus RN4220 in two-compartment pharmacokinetic/pharmacodynamic model assessed as effect on bacterial count at 600 mg, bid administered as 0.5 hr infusion", "type": "functional", "how_it_was_run": "as §1"}, "[10]": {"tested_on": "Enterococcus faecalis", "experiment": "AUBC (0 to 24 hrs) in Enterococcus faecalis ATCC 29212 in two-compartment pharmacokinetic/pharmacodynamic model at 200 mg, bid administered as 0.5 hr infusion for 2 days", "type": "functional", "how_it_was_run": "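Hollow-fibre two-compartment model in cation-adjusted, protein-free MH broth at 37°C. Human total-plasma linezolid profile simulated as 0.5-h infusion every 12 h for 48 h. Concentrated 18-h culture injected into the peripheral compartment 3 h before first sample, giving about 10^8 (E. faecalis) or 10^9 (S. aureus) CFU/ml. Viable counts by dilution plating over 0–24 h. Area indices calculated versus growth control curve. Duplicate runs.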"}, "[11]": {"experiment": "Residual concentration at the end of the administration interval in two-compartment pharmacokinetic/pharmacodynamic model at 800 mg, bid administered as 0.5 hr infusion over 24 hrs", "type": "ADME", "settings": "in vivo, iv"}, "[12]": {"experiment": "Total clearance in two-compartment pharmacokinetic/pharmacodynamic model at 600 mg, bid administered as 0.5 hr infusion over 24 hrs", "type": "ADME, organism-based", "settings": "in vivo, iv"}},
  "data": [
    {"compound": "CC(=O)NC[C@H]1CN(c2ccc(N3CCOCC3)c(F)c2)C(=O)O1", "note": "[LINEZOLID]", "values": [
      {"measurement": "log10CFU/ml", "setting": "[1]", "result": 0.74},
      {"measurement": "log10CFU/ml", "setting": "[2]", "result": 0.09},
      {"measurement": "log10CFU/ml", "setting": "[3]", "result": -0.12},
      {"measurement": "log10CFU/ml", "setting": "[4]", "result": -0.08},
      {"measurement": "log10CFU/ml", "setting": "[5]", "result": -0.04},
      {"measurement": "log10CFU/ml", "setting": "[6]", "result": -0.05},
      {"measurement": "concentration at 0.5 h", "setting": "[7]", "result": 1150, "unit": "ng/mL"},
      {"measurement": "Cmax", "setting": "[8]", "result": 14100, "unit": "ng/mL"},
      {"measurement": "log10CFU/ml", "setting": "[9]", "result": -0.15},
      {"measurement": "AUBC", "setting": "[10]", "result": 214, "unit": "log10CFU/ml.hr"},
      {"measurement": "Drug uptake", "setting": "[11]", "result": 1.42, "unit": "µg/mL"},
      {"measurement": "clearance", "setting": "[12]", "result": 215, "unit": "mL/min"}
    ]}
  ]
}
